The source made the active and inactive calls. No cut-off for these calls is given here.
What was measured:
[1] = target: T1, Polyunsaturated fatty acid lipoxygenase ALOX12 (Homo sapiens) (UniProt P18054); assay: Inhibition of 12-lipoxygenase in A23187-stimulated human PMNL assessed as reduction of 12(S)-H(P)ETE formation up to 10 uM preincubated 15 mins by RP-HPLC analysis in presence of exogenous arachidonic acid
T1 sequence (whole entry): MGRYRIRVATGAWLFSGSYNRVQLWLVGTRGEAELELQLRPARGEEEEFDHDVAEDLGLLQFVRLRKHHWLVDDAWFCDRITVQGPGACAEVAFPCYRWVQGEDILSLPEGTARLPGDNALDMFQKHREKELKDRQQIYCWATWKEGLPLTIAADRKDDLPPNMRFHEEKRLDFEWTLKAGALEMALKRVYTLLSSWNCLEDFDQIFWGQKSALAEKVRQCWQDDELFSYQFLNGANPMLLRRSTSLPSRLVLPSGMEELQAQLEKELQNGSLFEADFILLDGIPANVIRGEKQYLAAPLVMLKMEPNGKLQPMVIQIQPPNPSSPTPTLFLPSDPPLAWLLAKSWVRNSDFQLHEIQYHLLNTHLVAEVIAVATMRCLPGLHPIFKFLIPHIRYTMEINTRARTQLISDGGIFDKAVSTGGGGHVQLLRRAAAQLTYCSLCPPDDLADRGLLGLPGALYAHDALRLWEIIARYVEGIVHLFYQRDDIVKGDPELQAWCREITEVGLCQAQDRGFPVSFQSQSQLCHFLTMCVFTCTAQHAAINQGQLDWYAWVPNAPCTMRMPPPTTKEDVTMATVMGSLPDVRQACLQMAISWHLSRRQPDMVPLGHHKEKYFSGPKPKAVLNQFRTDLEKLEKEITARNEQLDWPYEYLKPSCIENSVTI
Method in brief: (§1)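 Freshly isolated human PMNL (5 × 10⁶/ml PGC buffer: PBS pH 7.4, 1 mg/ml glucose, 1 mM CaCl₂) preincubated with compound 15 min at 37 °C. Stimulated with 2.5 µM A23187 plus exogenous AA for 10 min at 37 °C. Stopped with methanol, PGB₁ added as internal standard, lipoxygenase products analysed by HPLC. Mean of n = 3–5.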

[2] = target: T2, Prostaglandin G/H synthase 1 (Ovis aries) (UniProt P05979); assay: Inhibition of ovine COX1 assessed as residual activity at 10 uM after 5 mins
T2 sequence (whole entry): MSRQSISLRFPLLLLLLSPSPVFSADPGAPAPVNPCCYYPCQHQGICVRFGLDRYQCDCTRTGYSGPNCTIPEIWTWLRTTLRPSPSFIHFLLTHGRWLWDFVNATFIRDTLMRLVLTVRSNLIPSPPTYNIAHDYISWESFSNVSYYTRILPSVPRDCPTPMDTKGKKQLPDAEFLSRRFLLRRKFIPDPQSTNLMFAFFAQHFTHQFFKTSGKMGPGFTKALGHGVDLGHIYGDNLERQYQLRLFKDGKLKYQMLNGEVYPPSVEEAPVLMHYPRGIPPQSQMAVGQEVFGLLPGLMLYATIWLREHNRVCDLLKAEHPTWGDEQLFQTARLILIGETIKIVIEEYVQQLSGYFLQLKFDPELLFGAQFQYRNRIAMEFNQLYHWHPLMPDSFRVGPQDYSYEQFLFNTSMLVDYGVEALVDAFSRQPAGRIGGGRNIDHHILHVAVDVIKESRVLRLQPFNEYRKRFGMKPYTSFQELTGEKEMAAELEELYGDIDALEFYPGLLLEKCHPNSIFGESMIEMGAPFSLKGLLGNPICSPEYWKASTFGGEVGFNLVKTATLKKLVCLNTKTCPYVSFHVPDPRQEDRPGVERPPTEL
Method in brief: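 Ovine COX-1 (50 units) or human recombinant COX-2 (20 units) in 1 ml 100 mM Tris pH 8 with 5 mM glutathione, 5 µM haemoglobin and 100 µM EDTA. Preincubated with 10 µM compound 5 min at 4 °C, warmed 60 s at 37 °C. Started with AA (5 µM for COX-1, 2 µM for COX-2), run 5 min at 37 °C. 12-HHT extracted and analysed by HPLC. n = 3.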

[3] = target: T3, Polyunsaturated fatty acid lipoxygenase ALOX15 (Homo sapiens) (UniProt P16050); assay: Inhibition of 15-lipoxygenase in A23187-stimulated human PMNL assessed as reduction of 15(S)-H(P)ETE formation up to 10 uM preincubated 15 mins by RP-HPLC analysis in presence of exogenous arachidonic acid; method in brief: as §1
T3 sequence (whole entry): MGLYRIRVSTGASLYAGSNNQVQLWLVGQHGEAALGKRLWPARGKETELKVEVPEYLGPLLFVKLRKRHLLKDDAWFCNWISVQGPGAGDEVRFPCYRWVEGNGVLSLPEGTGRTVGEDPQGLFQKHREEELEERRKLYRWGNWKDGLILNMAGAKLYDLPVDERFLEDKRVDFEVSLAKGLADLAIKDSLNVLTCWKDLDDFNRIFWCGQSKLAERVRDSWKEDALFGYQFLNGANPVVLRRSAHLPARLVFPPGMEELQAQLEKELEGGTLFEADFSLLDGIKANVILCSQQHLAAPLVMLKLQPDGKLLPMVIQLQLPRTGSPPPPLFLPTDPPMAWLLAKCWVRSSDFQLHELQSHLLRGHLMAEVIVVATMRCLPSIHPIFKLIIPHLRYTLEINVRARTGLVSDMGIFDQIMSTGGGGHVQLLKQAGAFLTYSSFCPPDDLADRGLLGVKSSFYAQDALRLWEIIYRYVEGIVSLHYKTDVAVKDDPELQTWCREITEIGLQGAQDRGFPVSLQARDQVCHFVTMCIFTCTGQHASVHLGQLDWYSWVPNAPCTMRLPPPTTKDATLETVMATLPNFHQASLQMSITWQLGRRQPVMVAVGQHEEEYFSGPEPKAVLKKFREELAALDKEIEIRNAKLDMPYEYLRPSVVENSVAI

inhibition [1]: inactive
Activity [2]: 79.2%
inhibition [3]: inactive
Compound: CCCCC(Sc1ccc(OCCCOc2ccc(-c3ccccc3)cc2)cc1)C(=O)O (stereo not drawn)

— ChEMBL document CHEMBL1777776, “Identification of 2-mercaptohexanoic acids as dual inhibitors of 5-lipoxygenase and microsomal prostaglandin E₂ synthase-1” (Bioorg Med Chem, 2011)
